Assay results: ChEMBL document CHEMBL2150962, “Antimicrobial rubrolides from a South African species of Synoicum tunicate” (J Nat Prod, 2012)

How the values were obtained:
[1] = system: Staphylococcus aureus; test: Antimicrobial activity against methicillin-resistant Staphylococcus aureus ATCC BAA-1720; type: functional, organism-based
[2] = system: Enterococcus faecalis; test: Antimicrobial activity against gentamycin- and vancomycin-resistant Enterococcus faecalis ATCC 700802 at 100 ug/ml; type: functional; conditions: read-out: GI
[3] = system: Staphylococcus epidermidis; test: Antimicrobial activity against Staphylococcus epidermidis ATCC 35984TCC BAA-1721; type: functional, organism-based
Outline: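 Microtiter broth dilution; S. epidermidis ATCC 35984 grown in tryptic soy broth, inoculum 5 × 10⁵ cfu/mL, 16 h static incubation at 37 °C. Compound tested over 130 - 0.3 μg/mL. Technical duplicates, biological triplicate; percentage inhibition fitted by nonlinear regression to IC50.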

[4] = system: Escherichia coli; test: Antimicrobial activity against Escherichia coli O157:H7 at 100 ug/ml; type: functional; conditions: read-out: GI

Row | SMILES | IC50 [1] | inhibition of growth at 100 µg/mL [2] | IC50 [3] | inhibition of growth at 100 µg/mL [4]
1 | COc1ccc(/C=C2\OC(=O)C=C2c2ccc(O)cc2)cc1Br | 256 µM | 43% | 98 µM | 22%
2 | O=C1C=C(c2ccc(O)c(Br)c2)/C(=C/c2ccc(O)cc2)O1 | 82 µM | 16% | 38 µM | 0%
3 | COc1ccc(/C=C2\OC(=O)C=C2c2ccc(O)c(Br)c2)cc1 | 360 µM | 2% | 42 µM | 14%
4 | O=C1C=C(c2ccc(O)c(Br)c2)/C(=C/c2ccc(O)c(Br)c2)O1 | 89 µM | 2% | 28 µM | 25%
5 | O=C1C=C(c2ccc(O)cc2)/C(=C/c2ccc(O)cc2)O1 [RUBROLIDE E] | 105 µM | 89% | 21 µM | 16%
6 | COc1ccc(/C=C2\OC(=O)C=C2c2ccc(O)cc2)cc1 [RUBROLIDE F] | 1010 µM | 47% | 79 µM | 15%
